Series [1] is described as follows: Neuroprotective activity against glutamate-induced neuronal cell death in Sprague-Dawley rat CGN cells assessed as cell viability at 10 uM preincubated for 24 hrs followed by glutamate challenge measured after 24 hrs by MTT assay (reference value: 40.4%). Type of series: functional. The note with it: read-out: Activity. (In general: Formazan colour is commonly taken as a measure of viable cells.)

Series [2] can be described thus: Neuroprotective activity against glutamate-induced neuronal cell death in Sprague-Dawley rat CGN cells at 10 uM preincubated for 24 hrs followed by glutamate challenge measured after 24 hrs relative to control. Format: functional.
The nature of series [3]: Neuroprotective activity against oxygen-glucose deprivation-induced neuronal cell death in Sprague-Dawley rat CGN cells assessed as cell viability at 10 uM preincubated for 24 hrs followed by induction of oxygen-glucose deprivation measured after 24 hrs by MTT assay (reference value: 48.7%). Type of series: functional. The note with it: read-out: Activity.
For series [4], the system named is neuronal. In words: Neuroprotective activity against glutamate-induced neuronal cell death in Sprague-Dawley rat CGN cells assessed as increase in cell viability preincubated for 24 hrs followed by glutamate challenge measured after 24 hrs by MTT assay. Format: functional, cell-based.
Series [5] in a line: Neuroprotective activity against oxygen-glucose deprivation-induced neuronal cell death in Sprague-Dawley rat CGN cells assessed as cell viability at 1 uM preincubated for 24 hrs followed by induction of oxygen-glucose deprivation measured after 24 hrs by MTT assay (reference value: 48.7%). Type of series: functional. The note with it: read-out: Activity.
The nature of series [6]: Neuroprotective activity against oxygen-glucose deprivation-induced neuronal cell death in Sprague-Dawley rat CGN cells at 10 uM preincubated for 24 hrs followed by induction of oxygen-glucose deprivation measured after 24 hrs relative to control. Format: functional.
Series [7] is described as follows: Neuroprotective activity against nutrient deprivation-induced neuronal cell death in Sprague-Dawley rat CGN cells at 10 uM preincubated for 24 hrs followed by induction of nutrient deprivation measured after 24 hrs relative to control. Format: functional. Summed up: (§1)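 Primary rat cerebellar granule neurons (8-day-old Sprague-Dawley pups, DIV 6-8) pretreated 24 h with compound (0.1% DMSO final), then deprived of B27 serum substitute for 24 h. MTT viability (0.5 mg/ml, 4 h) read at 570 nm against control = 100%; neuroprotection percentage derived from the basal deprived value; mean ± SD, n = 3.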

Series [8] in a line: Permeability of the compound at 25 ug/ml after 18 hrs by PAMPA assay. As to conditions: read-out: permeability. Format: ADME. Background: PAMPA measures passive passage across an artificial lipid membrane.
Series [9] in a line: Cytotoxicity against Sprague-Dawley rat CGN cells at <10 uM after 72 hrs by MTT assay. Type of series: cell-based. Summed up:
(§2)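 Primary cerebellar granule neurons from 8-day SD rat pups; cytosine arabinoside […] added at 24 h, used at DIV 6–8. Cells exposed to a concentration series for 72 h, 0.1% DMSO final. Viability by MTT (0.5 mg/ml, 4 h, 37 °C); formazan dissolved in DMSO, OD 570 nm. n = 3, mean ± SD.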

Series [10] is described as follows: Cytotoxicity against Sprague-Dawley rat CGN cells at 50 to 100 uM after 72 hrs by MTT assay. Type of series: cell-based. A digest of the protocol:
as §2

Series [11] is described as follows: Neuroprotective activity in Sprague-Dawley rat CGN cells assessed as upregulation of HO-1 expression after 24 hrs by Western blot analysis. Format: functional, cell-based. A digest of the protocol:
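Primary granule neurons treated with a concentration series for 24 h, lysed in RIPA buffer, protein by BCA. Separated on 15% SDS-PAGE, transferred to PVDF, blocked in 5% BSA. Primary antibody overnight at 4 °C, secondary 30 min at room temperature; chemiluminescent detection. HO-1 quantified by densitometry normalized to β-actin. n = 3, mean ± SD.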
For orientation: In western blotting, separated proteins are transferred to a membrane and probed.

The subject of series [12] is neuronal. In words: Neuroprotective activity against glutamate-induced neuronal cell death in Sprague-Dawley rat CGN cells assessed as increase in SOD level at 10 uM preincubated for 24 hrs followed by glutamate challenge measured after 24 hrs. Format: functional, cell-based.
Series [13] concerns neuronal. Kind of series: Neuroprotective activity against glutamate-induced neuronal cell death in Sprague-Dawley rat CGN cells assessed as increase in GSH level at 10 uM preincubated for 24 hrs followed by glutamate challenge measured after 24 hrs. Type of series: functional, cell-based. A digest of the protocol:
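Granule neurons pretreated 24 h with […] compound, then […] for 24 h. Lysed in buffer containing protease inhibitor cocktail; protein determined by BCA. SOD activity and GSH level measured with commercial kits. n = 3, mean ± SD.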

Series [14] in a line: Neuroprotective activity against nutrient deprivation-induced neuronal cell death in Sprague-Dawley rat CGN cells assessed as cell viability at […] preincubated for 24 hrs followed by induction of nutrient deprivation measured after 24 hrs by MTT assay (reference value: 44.1%). Type of series: functional. The note with it: read-out: Activity. Summed up: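 Cerebellar granule neurons pretreated 24 h with 1 or […] compound (0.1% DMSO), then kept without B27 supplement for 24 h. Viability by MTT (0.5 mg/ml, 4 h, OD 570 nm) against non-deprived control (100%); neuroprotection % from basal value. n = 3, mean ± SD.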

A short description of series [15]: Neuroprotective activity against nutrient deprivation-induced neuronal cell death in Sprague-Dawley rat CGN cells at […] preincubated for 24 hrs followed by induction of nutrient deprivation measured after 24 hrs relative to control. Type of series: functional. A digest of the protocol: as §1

Calls of active or inactive are those of the source. No cut-off for these calls is given here.

As to `COc1cc2c(cc1C(=O)N(C)C)CC[C@H]1C(C)(C)[C@@H](O)CC[C@]21C`, the viability at 10 µM in series [1] is 70.7%. Moreover, in series [2], the Activity is reported as 50.8%.

For the compound `CCC(=O)c1cc2c(cc1OC)[C@@]1(C)CC[C@H](O)C(C)(C)[C@@H]1CC2`, the viability at 10 µM in series [1] turned out to be 63.2%. For the same compound, in series [2], the Activity worked out at 38.3%.

In the case of `CCCCCCCC(=O)c1cc2c(cc1OC)[C@@]1(C)CC[C@H](O)C(C)(C)[C@@H]1CC2`, the viability at 10 µM in series [1] worked out at 40.5%.

In the case of `COc1cc2c(cc1CO)CC[C@H]1C(C)(C)[C@@H](O)CC[C@]21C`, the viability at 10 µM in series [1] was determined as 64.4%. The compound further registered an Activity in series [2] of 40.3%.

For `COc1cc2c(cc1C(=O)C(C)C)CC[C@H]1C(C)(C)[C@@H](O)CC[C@]21C`, the viability at 10 µM in [1] is 38.8%.

Consider `CCCCOC(=O)c1cc2c(cc1OC)[C@@]1(C)CC[C@H](O)C(C)(C)[C@@H]1CC2`, for which the viability at 10 µM in series [1] was 71%. This compound displayed an Activity in series [2] of 51.3%.

Regarding `COc1cc2c(cc1C(C)=O)CC[C@H]1C(C)(C)[C@@H](OC(=O)C(F)(F)F)CC[C@]21C`, the viability at 10 µM in [1] stood at 81%; in series [3], 60.5%. Besides, the Activity is 68.1% in series [2]; “Dose-dependent effect” in the series on neuronal [4]; 23% in series [6]; 5% in series [7]; “Non-toxic” in series [9]. Further, the viability at 1 µM in [5] turned out to be 48.2%. Also, in series [8], the Papp at 18 h, 25 ug/ml came to 73.1 nm/s.

With `COC(=O)c1cc2c(cc1OC)[C@@]1(C)CC[C@H](O)C(C)(C)[C@@H]1CC2`, the viability at 10 µM in [1] was 72.4%; in series [3] it was 68.4%. Besides, the Activity in series [2] was 53.7%; with neuronal [4], “Dose-dependent effect”; in [6] it was 38.4%; in [7], 13.6%; in [9], “Non-toxic”. For the same compound, the viability at 1 µM in series [5] is 43.9%.

On to `COc1cc2c(cc1C(=O)O)CC[C@H]1C(C)(C)[C@@H](O)CC[C@]21C`, for which the viability at 10 µM in series [1] is 54%. This compound also came in with an Activity in series [2] of 22.8%.

As for `COc1cc2c(cc1C(C)=O)CC[C@H]1C(C)(C)[C@@H](OC(C)=O)CC[C@]21C`, the figures for the viability at 10 µM in [1] and in [3] were 80.4% and 60%, respectively. For the same compound, the Activity in series [2] was 67.1%; in the series with neuronal [4], “Dose-dependent effect”; in series [6], 22%; in [7], 6%; in series [9], “Non-toxic”; in series [10], “Toxic”. Moreover, the viability at 1 µM in series [5] stood at 50%.

`CCNC(=O)c1cc2c(cc1OC)[C@@]1(C)CC[C@H](O)C(C)(C)[C@@H]1CC2`: in [1], the viability at 10 µM is 78.2%. Moreover, in series [2], the Activity amounted to 63.4%.

Consider `COc1cc2c(cc1C(C)=O)CC[C@H]1C(C)(C)C(=O)CC[C@]21C`, for which, in series [1], the viability at 10 µM came out at 69.7%. The compound also registered an Activity in series [2] of 49.2%.

In the case of `CNC(=O)c1cc2c(cc1OC)[C@@]1(C)CC[C@H](O)C(C)(C)[C@@H]1CC2`, the viability at 10 µM in [1] was 77.3%. Besides, the Activity in series [2] turned out to be 61.9%.

`COc1cc2c(cc1C(C)=O)CC[C@H]1C(C)(C)[C@@H](O)CC[C@]21C`: the viability at 10 µM in series [1] turned out to be 85.2%; in [3], 74.5%. The Activity is 75.2% in series [2]; “Dose-dependent effect” with neuronal [4]; 50.3% in series [6]; 19.5% in series [7]; “Dose-dependent effect” in [11]; “Non-toxic” in series [9]. The Activity entry in series [10] was “Toxic”. Moreover, in series [5], the viability at 1 µM came to 51.1%. Moreover, the outcome with neuronal [12] and in the series with neuronal [13] was Active.

As to `CCOC(=O)c1cc2c(cc1OC)[C@@]1(C)CC[C@H](O)C(C)(C)[C@@H]1CC2`, in [1], the viability at 10 µM came to 73.1%. The Activity in series [2] is given as 54.9%.

In the case of `CC(=O)N[C@@H](CS)C(=O)O` [ACETYLCYSTEINE], in [14], the viability was found to be 53.7%. The Activity in [15] is 17.2%.

For the compound `COc1cc2c(cc1C(=O)N1CCCCC1)CC[C@H]1C(C)(C)[C@@H](O)CC[C@]21C`, the viability at 10 µM in [1] worked out at 79.1%. In [2], this compound returned an Activity of 64.9%.

As for `COc1cc2c(cc1C(=O)NCC(=O)O)CC[C@H]1C(C)(C)[C@@H](O)CC[C@]21C`, the viability at 10 µM in series [1] is 57.1%. In series [2], this compound showed an Activity of 28%.

As for `C#CCNC(=O)c1cc2c(cc1OC)[C@@]1(C)CC[C@H](O)C(C)(C)[C@@H]1CC2`, the viability at 10 µM in series [1] is 81.7%; in series [3], 67.8%. For the same compound, the Activity in series [2] was 69.3%; with neuronal [4], “Dose-dependent effect”; in series [6], 37.2%; in series [7], 17%; in series [9], “Non-toxic”; in series [10] it was “Toxic”. Besides, the viability at 1 µM in [5] came to 59.7%.

Regarding `COCCC(=O)c1cc2c(cc1OC)[C@@]1(C)CC[C@H](O)C(C)(C)[C@@H]1CC2`, the viability at 10 µM in [1] is 71.5%. The Activity in series [2] amounted to 52.2%.

With `CC(=O)c1cc2c(cc1O)[C@@]1(C)CC[C@H](O)C(C)(C)[C@@H]1CC2`, in [1], the viability at 10 µM was 77.1%. This compound also came in with an Activity in series [2] of 61.6%.

Source of the values: ChEMBL document CHEMBL3739301, “Design, synthesis and biological evaluation of tricyclic diterpene derivatives as novel neuroprotective agents against ischemic brain injury” (Eur J Med Chem, 2015).
